SR-BI DiI inh – inhibitors of SR-BI mediated HDL lipid uptake, primary screen, ldlA[mSR-BI] cells, fluorescence, single point | inhibition, % at 12.5 µM | 320,000 tested, 0.96% active | AID 488896, 2010 | ldlA[mSR-BI] CHO cells, DiI-HDL uptake fluorescence, 3 h;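 active = mean replicate inhibition of at least 70% and a set share of replicates each scoring 70 or more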
Target sequence (Q61009 whole entry, looked up): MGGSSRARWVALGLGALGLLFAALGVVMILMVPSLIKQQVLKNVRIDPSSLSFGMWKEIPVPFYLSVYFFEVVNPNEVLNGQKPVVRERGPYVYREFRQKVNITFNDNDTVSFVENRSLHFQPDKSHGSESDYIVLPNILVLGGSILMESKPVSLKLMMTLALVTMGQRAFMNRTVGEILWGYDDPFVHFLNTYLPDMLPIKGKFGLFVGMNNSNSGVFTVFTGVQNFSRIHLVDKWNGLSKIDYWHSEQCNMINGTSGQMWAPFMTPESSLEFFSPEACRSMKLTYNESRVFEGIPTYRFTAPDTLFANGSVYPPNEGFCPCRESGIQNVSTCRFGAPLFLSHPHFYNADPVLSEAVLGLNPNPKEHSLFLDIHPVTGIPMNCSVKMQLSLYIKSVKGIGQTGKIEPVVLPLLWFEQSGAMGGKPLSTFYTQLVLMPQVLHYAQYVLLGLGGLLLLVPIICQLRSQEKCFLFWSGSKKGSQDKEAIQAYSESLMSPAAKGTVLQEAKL
SR-BI DiI-HDL act – activators of SR-BI mediated DiI-HDL uptake, primary screen, ldlA[mSR-BI] CHO cells, DiI fluorescence; 3 h; 100 = double the neutral-control signal; activation, % at 12.5 µM; 320,000 tested, 0.096% active;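 active = mean replicate activation of at least 60% and every replicate at or above 60%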
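Test system: SR-BI-overexpressing, LDLR-lacking CHO cells; Also added: labelled HDL, 10 µg/mL; Measured by: bottom-read cell fluorescence after medium removal, ex 550/em 595 nm; Timing: 3 h uptake period with compound, 37 °C; Buffer or medium: F12, 0.5% BSA, 25 mM HEPES; Doses: single compound concentration, delivered by pin transfer.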
ABCB6 inh 2 – ABCB6 transporter inhibitors, primary screen, K562-ABCB6 cells, flow cytometry, MLPCN library; fluorescence ratio to DMSO, % at 10 µM; AID 602162, 2011; 360,000 tested, 0.19% active; ATP-binding cassette sub-family B member 6 (Homo sapiens), Q9NP58; K562-ABCB6 porphyrin accumulation, 1 h; hits give low values;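 active = fluorescence ratio to DMSO below 75%, the collection mean minus 3 SD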;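 also: signal is porphyrin accumulated inside mitochondria; lower ratio means ABCB6 inhibition with less porphyrin fluorescence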
GAA850 FXN act – FXN promoter activators, primary screen, cell-based, luciferase luminescence, HEK293 lucGAA850; HEK293 lucGAA850 FXN promoter luciferase reporter, 24 h; percent of 10 µM SAHA response; activation, % at 6 µM; 360,000 tested, 0.56% active;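 active = activation above the average of all compounds screened plus 3 SD, cutoff fixed separately per campaign, cut at about 7.5% in these data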
AHR activator – AHR activators, primary screen, cell-based, luminescence, luciferase reporter, human | activation, % at 5 µM | AHR-responsive luciferase reporter cells | 320,000 tested, 2.5% active | AID 2796, 2010; in the data active = activation above about 47%
HIF activator – HIF pathway transcriptional activators, primary screen, cell-based, U2OS HRE-luciferase, luminescence. AID 1910, 2009. U2OS HRE-luciferase reporter; normalized: DMSO 0%, desferrioxamine 100%. activation, % at 7.5 µM (by protocol). 300,000 tested, 0.32% active;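 active = mean activation of at least 10% of the iron chelator positive control signal, with at least half of replicates also reaching 10%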
AHR act confirm – AHR activators, confirmation, cell-based, luminescence, luciferase reporter, human. shares compounds with AHR activator. human cells, AHR-responsive luciferase reporter. activation, % at 9 µM. 2,300 tested, 87% active. AID 2845, 2010; in the data active = activation above about 49%;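 also: HepG2 hepatoma cells carrying a DRE-driven firefly luciferase reporter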
PXR counter – human PXR activators, counter-screen for AHR activator project, cell-based, luciferase luminescence; shares compounds with AHR activator; cell-based PXR reporter; activation, % at 11.6 µM; 2,300 tested, 88% active; AID 434939, 2010; in the data active = activation above about 11%;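 also: human hepatoma DPX-2 cells expressing full-length human PXR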
Hits are given with their value; n = inactive; x = no result given. The list is not random: actives were taken first. Their share in the collection is about 3.9%.

SMILES	SR-BI DiI inh	SR-BI DiI-HDL act	ABCB6 inh 2	GAA850 FXN act	AHR activator	HIF activator	AHR act confirm	PXR counter
O=C(NNc1nc2ccccc2s1)Nc1ccc(Cl)c(Cl)c1	x	x	n	n	n	n	x	x
CCN(CC)Cc1c(C(=O)N2CCc3ccccc3C2)nc2ccc(Cl)cn12	n	n	n	n	n	n	x	x
COc1ccc(-c2[nH]c(-c3ccc(C)cc3)nc2SCC(=O)NC2CCCC2)cc1	80	n	n	n	104	n	88	86
CC(C)C(=O)Nc1nnc(NC(=S)Nc2ccccc2)s1	n	n	n	n	104	n	61	21
Cc1ccc(-n2ncc3c(=O)[nH]c(SCC(=O)N4CCOCC4)nc32)cc1	n	n	n	n	n	n	x	x
c1ccc2nc3c(nc2c1)OCC1CCCCN31 (centres undefined)	n	n	n	n	102	n	104	46
CC(=O)N(c1nc(/C=C\C(=O)O)cs1)c1ccccc1F	n	n	n	n	n	n	x	x
Cc1ccc(-c2nc(NCCCO)c3ccccc3n2)cc1	n	n	n	n	n	n	x	x
Cc1cc(C)c(C#N)c(Oc2ccccc2Br)n1	n	n	n	n	n	n	x	x
O=C(N/N=C/c1sc(=O)n(Cc2ccc(Br)cc2)c1Cl)c1ccco1	n	n	n	n	n	n	x	x
CCCC(=O)Nc1nn(C)c2nc3cc(C)ccc3cc12	x	x	x	x	85	n	53	x
COc1ccc(-c2[nH]c(-c3ccccc3)nc2SCC(=O)Nc2nccs2)cc1	n	n	n	n	109	x	78	42
COC(=O)c1ccc(CSc2nc3c(c(=O)n2-c2ccccc2)SCC3)o1	n	n	n	n	n	n	x	x
O=C(CN1CCCc2ccccc21)N/N=C/c1ccccc1	n	n	n	n	87	n	n	40
CCC(=O)Nc1cccc2cccnc12	n	n	n	n	n	n	x	x
CCCCCCN1C[C@@H](O)[C@H](n2cc(C3CC3)nn2)C[C@@H]1c1ccc(Cl)cc1	x	x	n	n	x	x	x	x
[O-][n+]1c2c(nc3c1-c1ccccc1C3O)CCCC2 (centres undefined)	x	x	x	x	n	n	x	x
O=C(Nc1ccc2c(c1)OCO2)c1cc(-c2ccncc2)nc2ccccc12	n	n	n	n	94	n	95	35
O=c1cc(-c2ccccc2)oc2ccc(Br)cc12	n	n	n	n	99	x	80	39
Cn1cccc1/C=N/NC(=O)c1cccs1	n	n	n	n	n	n	x	x
CCOCCc1nnc(NC(=O)c2ccc(OC)c(OC)c2)s1	n	n	n	n	115	n	81	x
CCOc1ccccc1-c1nc(-c2ccc(NC(=O)c3ccc(Br)o3)cc2)no1	x	x	x	x	123	n	106	19
COc1cc(/C=N/NC(=O)c2cccnc2)cc2c1OCO2	n	n	n	n	88	n	78	x
c1cncc(-c2nc(-c3ccc4c(c3)OCO4)cs2)c1	n	n	n	n	95	n	80	27
COc1ccc2nc(SC(C)C(=O)NC3CCCCC3)[nH]c2c1 (centres undefined)	n	n	n	n	x	x	x	x
SMILES	SR-BI DiI inh	SR-BI DiI-HDL act	ABCB6 inh 2	GAA850 FXN act	AHR activator	HIF activator	AHR act confirm	PXR counter
Fc1ccccc1/C=N/n1cc(-c2ccccc2)[nH]c1=S	x	x	n	n	87	n	112	45
Nc1c(Cl)cc(-c2csc(NCCc3nc4cc(Cl)c(Cl)cc4n3CCCO)n2)cc1Cl	n	n	n	n	131	n	113	82
COc1ccccc1OCCSc1nc2ccc([N+](=O)[O-])cc2s1	n	n	n	n	n	n	x	x
CCCOc1ncnc2c1[nH]c1ccc(OC)cc12	n	n	n	n	n	n	x	x
O=C(Nc1ccccn1)c1ccc2ccccc2c1O	n	n	n	n	151	n	152	16
Cc1ccc(NC(=O)COC(=O)C2CC2)c(Br)c1	n	n	n	n	n	n	x	x
CC(=O)N1CC(C(=O)Nc2ccc3c(c2)OCO3)Oc2ccccc21 (centres undefined)	n	n	n	n	102	x	121	34
COc1cc2c(cc1NC(=O)c1cc(-c3ccncc3)nc3ccccc13)oc1ccccc12	83	n	n	n	83	n	71	13
COc1ccc(CCN(C)C(=O)c2ccc(S(=O)(=O)Nc3ccccc3C)cc2)cc1OC	x	x	x	x	n	n	x	x
COc1cccc(/C=C/C(=O)OCC(=O)NC2CCCC2)c1	x	x	n	n	x	x	x	x
O=C(CN1C2=NCCN2c2ccccc21)C12CC3CC(CC(C3)C1)C2	n	n	n	n	82	n	48	58
Cc1ccccc1NC(=O)c1cccc(C(=O)Nc2ccccc2C)n1	n	n	n	n	n	n	x	x
CNC(=O)/C(C#N)=C/c1cc(C)n(-c2ccc(N3CCOCC3)cc2)c1C	n	n	n	n	n	n	x	x
COc1ccc(/C=N/N=C/c2ccc(OC)cc2)cc1	n	n	n	n	x	n	x	x
COCCn1c(SCC(=O)NCCc2ccccc2)nc2c([nH]c3ccccc32)c1=O	n	n	n	n	120	n	72	205
Clc1ccc(-c2n[nH]c3c2CCC3)cc1Cl	x	x	n	n	100	n	99	21
Cc1sc(N/N=C/c2ccco2)nc1-c1ccccc1	n	n	n	n	170	n	80	31
CCC(=O)N(CCc1ccccc1)Cc1cc2cc3c(cc2[nH]c1=O)OCO3	n	n	n	n	92	n	93	54
Clc1cccc(/C=N\Nc2nccs2)c1	n	n	n	n	117	n	122	37
COc1ccc(/C=C/c2c(-c3ccc(OC)cc3)sc3ccc(N4CCOCC4)cc23)cc1	n	n	n	n	n	n	x	x
Cc1nc2ccc(NC(=O)c3ccco3)cc2nc1C	n	n	n	n	n	x	x	x
CCOc1ccc(/C=N\NC(=O)CC(=O)NCCc2ccccc2)cc1	n	n	n	n	n	n	x	x
Cc1ccc2nc(NCCCO)[nH]c2c1	n	n	n	n	n	n	x	x
CC(=O)NCC(=O)N(C)C(C(=O)Nc1ccc2c(c1)OCCO2)c1ccc(C)cc1 (centres undefined)	n	n	n	n	n	n	x	x
CCCCN(Cc1ccccc1)S(=O)(=O)c1cc2c(cc1Br)CC(C)N2C(C)=O (centres undefined)	n	n	n	n	x	x	x	x
CN(C)c1ccc([C@@H]2[C@@H]([N+](=O)[O-])[C@H]3C=Cc4ccccc4N3[C@H]2C(=O)c2ccc(Cl)cc2)cc1	n	n	n	n	107	x	98	72

High-throughput results from PubChem BioAssay.
